Assay results: ChEMBL document CHEMBL4020800, “The design, synthesis, and anti-inflammatory evaluation of a drug-like library based on the natural product valerenic acid” (Bioorg Med Chem Lett, 2017)
Activity calls are given as the source filed them. The rule behind the calls is not given here.

Experiments:
[1] = system: Keratinocyte; experiment: Antiinflammatory activity in primary human […] keratinocytes assessed as inhibition of IL-17A/TNF-alpha induced IL-8 production preincubated for 2 hrs followed by cytokine addition measured after 72 hrs by HTRF assay; type: functional, cell-based
Outline: (§1)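 Primary human keratinocytes were stimulated with IL-17, and the inflammatory response was read as increased IL-8 secretion. Cell viability was measured in the same cells as a secondary readout to separate specific inhibition from cytotoxicity. Betamethasone served as the assay control. Maximal inhibition of IL-8 release or of viability was recorded alongside IC50 where calculated.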

[2] = system: Keratinocyte; experiment: Antiinflammatory activity in primary human […] keratinocytes assessed as inhibition of IL-17A/TNF-alpha induced IL-8 production at 10 uM preincubated for 2 hrs followed by cytokine addition measured after 72 hrs by HTRF assay relative to control; type: functional
[3] = system: Keratinocyte; experiment: Cytotoxicity against primary human […] keratinocytes assessed as inhibition of cell viability preincubated for 2 hrs followed by cytokine addition measured after 72 hrs by PrestoBlue staining based fluorescence assay; outline: as §1
[4] = Cytotoxicity against primary human […] keratinocytes assessed as inhibition of cell viability at 10 uM preincubated for 2 hrs followed by cytokine addition measured after 72 hrs by PrestoBlue staining based fluorescence assay relative to control; set-up: species or system Keratinocyte; conditions: read-out: Imax
[5] = system: PBMC; experiment: Antiinflammatory activity in human PBMC assessed as inhibition of LPS-induced TNF-alpha production after 16 hrs by AlphaLisa assay; type: functional, cell-based
[6] = Homo sapiens, Keratinocyte, read-out: IC50

IC50 ([1]; keratinocyte) | IC50 [1, 6] [µM] | SMILES | Imax [2] [%] | IC50 ([3]; keratinocyte) | inhibition at 72 h, 10 µM [4] [%] | inhibition [5] | IC50 [3, 6] [µM]
Not Active | – | CC1=C2[C@H](/C=C(\C)C(=O)NCCc3ccc(F)cc3)CC[C@@H](C)[C@H]2CC1 | 44 | Not Active | 17 | inactive | –
– | 8.3 | CC1=C2[C@H](/C=C(\C)C(=O)NCCc3ccc(Br)cc3)CC[C@@H](C)[C@H]2CC1 | 60 | Not Active | 24 | inactive | –
Not Active | – | COCCNC(=O)/C(C)=C/[C@@H]1CC[C@@H](C)[C@H]2CCC(C)=C12 | 30 | Not Active | 7 | inactive | –
Not Active | – | CC1=C2[C@H](/C=C(\C)C(=O)NCCN3CCOCC3)CC[C@@H](C)[C@H]2CC1 | 17 | Not Active | 12 | inactive | –
– | 2.8 | CC1=C2[C@H](/C=C(\C)C(=O)NCc3ccccc3F)CC[C@@H](C)[C@H]2CC1 | 85 | – | 72 | inactive | 8.7
– | 4.9 | CC1=C2[C@H](/C=C(\C)C(=O)NCc3ccc(F)cc3)CC[C@@H](C)[C@H]2CC1 | 70 | – | 61 | inactive | 9.6

The remaining lines, values behind:

SMILES | IC50 ([1]; keratinocyte) | IC50 [1, 6] [µM] | Imax [2] [%] | IC50 ([3]; keratinocyte) | inhibition at 72 h, 10 µM [4] [%] | inhibition [5] | IC50 [3, 6] [µM]
CC1=C2[C@H](/C=C(\C)C(=O)NCCc3ccccn3)CC[C@@H](C)[C@H]2CC1 | Not Active | – | 14 | Not Active | 20 | inactive | –
C[C@H]1C[C@H]2[C@@H]3CCC4=CC(=O)C=C[C@]4(C)[C@@]3(F)[C@@H](O)C[C@]2(C)[C@@]1(O)C(=O)CO [BETAMETHASONE] | – | – | 49 | – | – | – | 0.3
CC1=C2[C@H](/C=C(\C)C(=O)NCc3ccccc3)CC[C@@H](C)[C@H]2CC1 | – | 2.9 | 84 | – | 72 | inactive | 9
CC1=C2[C@H](/C=C(\C)C(=O)NCCC(C)C)CC[C@@H](C)[C@H]2CC1 | Not Active | – | 22 | Not Active | 9 | inactive | –
CC1=C2[C@H](/C=C(\C)C(=O)NCc3cccc(F)c3)CC[C@@H](C)[C@H]2CC1 | – | 4.7 | 79 | – | 67 | inactive | 9.6
CC1=C2[C@H](/C=C(\C)C(=O)NCCc3ccccc3)CC[C@@H](C)[C@H]2CC1 | – | 7.5 | 64 | Not Active | 11 | inactive | –
CC1=C2[C@H](/C=C(\C)C(=O)O)CC[C@@H](C)[C@H]2CC1 [VALERENIC ACID] | – | – | 4 | Not Active | 15 | inactive | –
